In ChEMBL document CHEMBL1157246, “Cytotoxic isomalabaricane triterpenes from the marine sponge Rhabdastrella globostellata” (2006):
The source made the active and inactive calls. The calls are words filed in the database; no cut-off is given here.

Key:
PC-12 [1] = assay: Cytotoxicity against rat PC12 cells at 3 ug/mL after 72 hrs by MTT assay; format: functional; conditions: PC-12, 72 h
In short: (§1)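 Exponentially growing cells (3750 per well) were exposed to samples from EtOH 96% stocks for 72 h at 37 °C in 5% CO2. MTT (20 µL of 5 mg/mL in PBS, pH 7.4) was added for 3 h 45 min, then formazan was released with DMSO and read at 520 nm. Survival % was taken relative to untreated cells, with media containing 0.1% EGMME/DMSO as controls. Assays were run in triplicate and repeated three times.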

HeLa [2] = assay: Cytotoxicity against human HeLa cells after 72 hrs by MTT assay; format: functional; in short: as §1
PC-12 [3] = assay: Cytotoxicity against rat PC12 cells after 72 hrs by MTT assay; format: functional; in short: as §1
PC-12 [4] = assay: Cytotoxicity against rat PC12 cells at 10 ug/mL after 72 hrs by MTT assay; format: functional; conditions: PC-12, 72 h; in short: as §1
L5178Y [5] = assay: Cytotoxicity against mouse L5178Y cells at 3 ug/mL after 72 hrs by MTT assay; format: functional; in short: as §1
HeLa [6] = assay: Cytotoxicity against human HeLa cells at 3 ug/mL after 72 hrs by MTT assay; format: functional; in short: as §1
Saccharomyces cerevisiae [7] = assay: Antifungal activity against Saccharomyces cerevisiae after 24 hrs by agar diffusion assay; format: functional, organism-based
In short: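 S. cerevisiae was inoculated on YPD agar, and MeOH-dissolved compounds were applied on 5 mm disks. Inhibition zones were recorded after 24 h at 27 °C, with nystatin 5 µg as positive control.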

L5178Y [8] = assay: Cytotoxicity against mouse L5178Y cells after 72 hrs by MTT assay; format: functional; in short: as §1
L5178Y [9] = assay: Cytotoxicity against mouse L5178Y cells at 10 ug/mL after 72 hrs by MTT assay; format: functional; in short: as §1
HeLa [10] = assay: Cytotoxicity against human HeLa cells at 10 ug/mL after 72 hrs by MTT assay; format: functional; in short: as §1
Escherichia coli [11] = assay: Antibacterial activity against Escherichia coli DSM10290 at 10 ug after 24 hrs by agar diffusion assay; format: functional; conditions: read-out: IZ
In short: (§2)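 Disks (5 mm) impregnated with compound dissolved in MeOH were laid on LB agar plates seeded with B. subtilis DSM2109 or E. coli DSM10290. Inhibition zones were read after 24 h at 37 °C. Streptomycin and gentamycin, 5 µg each, served as positive controls.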

PC-12 [12] = assay: Cytotoxicity against rat PC12 cells at 30 ug/mL after 72 hrs by MTT assay; format: functional, cell-based; in short: as §1
HeLa [13] = assay: Cytotoxicity against human HeLa cells at 30 ug/mL after 72 hrs by MTT assay; format: functional, cell-based; in short: as §1
Bacillus subtilis [14] = assay: Antibacterial activity against Bacillus subtilis DSM2109 at 10 ug after 24 hrs by agar diffusion assay; format: functional; conditions: read-out: IZ; in short: as §2
Bacillus subtilis [15] = assay: Antibacterial activity against Bacillus subtilis DSM2109 at 5 ug after 24 hrs by agar diffusion assay; format: functional; conditions: read-out: IZ; in short: as §2
Escherichia coli [16] = assay: Antibacterial activity against Escherichia coli DSM10290 at 5 ug after 24 hrs by agar diffusion assay; format: functional; conditions: read-out: IZ; in short: as §2
Saccharomyces cerevisiae [17] = assay: Antifungal activity against Saccharomyces cerevisiae at 5 ug after 24 hrs by agar diffusion assay; format: functional, organism-based
In short: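 Paper disks (5 mm diameter) loaded with test material dissolved in MeOH were placed on YPD agar plates inoculated with S. cerevisiae. After 24 h of incubation at 27 °C, the zone of inhibition (mm) was recorded.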

Compound | inhibition at 3 µg/mL (PC-12 [1]) | ED50 (HeLa [2]) | ED50 (PC-12 [3]) | inhibition at 10 µg/mL (PC-12 [4]) | inhibition at 3 µg/mL (L5178Y [5]) | inhibition at 3 µg/mL (HeLa [6]) | Activity (Saccharomyces cerevisiae [7]) | ED50 (L5178Y [8]) | inhibition at 10 µg/mL (L5178Y [9]) | inhibition at 10 µg/mL (HeLa [10]) | zone of inhibition at 10 µg/disc (Escherichia coli [11]) | Activity (PC-12 [12]) | Activity (HeLa [13]) | zone of inhibition at 10 µg/disc (Bacillus subtilis [14]) | zone of inhibition at 5 µg/disc (Bacillus subtilis [15]) | zone of inhibition at 5 µg/disc (Escherichia coli [16]) | inhibition zone (IZ) (Saccharomyces cerevisiae [17])
CC(=O)O[C@@H]1CC[C@@]2(C)[C@@H](CC[C@]3(C)/C(=C(C)/C=C/C=C(\C)C(CC=C(C)C)O[C@@H]4OC[C@H](O)[C@H](O)[C@@H]4O)C(=O)C[C@@H]23)C1(C)C (some centres not stated) | 0% | 22.76 nmol | 21.54 nmol | 38% | 100% | 0% | inactive | 0.22 nmol | 100% | 56% | – | – | – | – | – | – | –
CC(C)=CCC(O[C@H]1OC[C@@H](O)[C@@H](O)[C@H]1O)/C(C)=C/C=C/C(C)=C1\C(=O)C[C@H]2[C@@]3(C)CC[C@@H](O)C(C)(C)[C@@H]3CC[C@]12C (some centres not stated) | 33% | 8.14 nmol | 27.63 nmol | 54% | 100% | 26% | inactive | 2.4 nmol | 100% | 100% | 12 mm | – | – | – | – | – | –
COC(/C=C/C(C)=C/C=C/C(C)=C1/C(=O)C[C@H]2[C@@]3(C)CC[C@@H](O)[C@](C)(C(=O)O)[C@@H]3CC[C@]12C)C(C)(C)O (some centres not stated) [GLOBOSTELLATIC ACID D, G] | 18% | 46.69 nmol | 30.33 nmol | 42% | 100% | 4% | inactive | 0.39 nmol | 100% | 25% | 10 mm | – | – | – | – | – | –
C/C(C(=O)/C=C/C(C)=C/C=C/C(C)(C)O)=C1/C(=O)C[C@H]2[C@@]3(C)CC[C@@H](O)[C@](C)(C(=O)O)[C@@H]3CC[C@]12C [GLOBOSTELLATIC ACID F] | 0% | – | – | 0% | 42% | 0% | inactive | 10.36 nmol | 100% | 0% | – | inactive | inactive | – | – | – | –
CCOC(/C=C/C(C)=C/C=C/C(C)=C1/C(=O)C[C@H]2[C@@]3(C)CC[C@@H](O)[C@](C)(C(=O)O)[C@@H]3CC[C@]12C)C(C)(C)O (some centres not stated) [GLOBOSTELLATIC ACID H, I] | 16% | 46.05 nmol | 28.07 nmol | 41% | 100% | 8% | inactive | 0.31 nmol | 100% | 23% | 10 mm | – | – | – | – | – | –
CCOC(/C=C/C(C)=C/C=C/C(C)=C1/C(=O)C[C@H]2[C@@]3(C)CC[C@@H](OC(C)=O)[C@](C)(C(=O)O)[C@@H]3CC[C@]12C)C(C)(C)O (some centres not stated) [GLOBOSTELLATIC ACID J, K] | 0% | – | – | 0% | 24% | 0% | inactive | 8.28 nmol | 100% | 0% | – | inactive | inactive | – | – | – | –
CC(/C=C/C(O)C(C)(C)O)=C\C=C\C(C)=C1\C(=O)C[C@H]2[C@@]3(C)CC[C@@H](O)[C@](C)(C(=O)O)[C@@H]3CC[C@]12C (some centres not stated) [GLOBOSTELLATIC ACID L, M] | 0% | 27.87 nmol | 27.52 nmol | 30% | 100% | 0% | inactive | 0.92 nmol | 100% | 42% | – | – | – | – | – | – | –
CC(=O)O[C@@H]1CC[C@@]2(C)[C@@H](CC[C@]3(C)/C(=C(\C)C(=O)/C=C/C(C)=C/C=C/C(C)(C)O)C(=O)C[C@@H]23)[C@@]1(C)C(=O)O [GLOBOSTELLATIC ACIDS A] | 0% | – | – | 0% | 100% | 0% | inactive | – | 100% | 0% | – | inactive | inactive | – | – | – | –
C/C(C(=O)/C=C/C(C)=C/C=C/C(C)(C)O)=C1/C(=O)C[C@H]2[C@@]3(C)CC[C@H](O)C(C)(C)[C@@H]3CC[C@]12C [GLOBOSTELLETIN] | 0% | >60 nmol | – | 0% | 66% | 0% | inactive | 5.34 nmol | 94% | 0% | – | inactive | – | 13 mm | 12 mm | – | –
CN[C@@H]1[C@H](O[C@H]2[C@H](O[C@H]3[C@H](O)[C@@H](O)[C@H](N=C(N)N)[C@@H](O)[C@@H]3N=C(N)N)O[C@@H](C)[C@]2(O)C=O)O[C@@H](CO)[C@H](O)[C@H]1O [STREPTOMYCIN] | – | – | – | – | – | – | – | – | – | – | – | – | – | – | 20 mm | 13 mm | –
NYSTATIN | – | – | – | – | – | – | – | – | – | – | – | – | – | – | – | – | 12 mm
